Assay results published in ChEMBL document CHEMBL2177067 (J Med Chem, 2012).
Values after ≈ are worked out from the molar mass of the structure shown.

Legend:
[1] = Selectivity index, ratio of CC50 for human HeLa cells to MIC for Staphylococcus aureus ATCC 25923; format: functional
How it was run: (§1)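 Selectivity index is HeLa CC50 (MTS assay) divided by the bacterial MIC.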

HeLa = test: Cytotoxicity against human HeLa cells by MTS assay; format: cell-based
[2] = Selectivity index, ratio of CC50 for human HeLa cells to MIC for Bacillus anthracis; format: functional; how it was run: as §1
Staphylococcus aureus [3] = test: Antibacterial activity against Staphylococcus aureus ATCC 25923 by broth microdilution method; format: functional
Bacillus anthracis = test: Antibacterial activity against Bacillus anthracis by broth microdilution method; format: functional
[4] = Inhibition of Staphylococcus aureus ATCC 25923 replicative DnaB helicase-mediated ATP-dependent dissociation of Hel-5'FAM:Hel-3'BHQ by FRET assay
How it was run: (§2)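 Unwinding was read by FRET as helicase-driven, ATP-dependent dissociation of annealed Hel-5′FAM and Hel-3′BHQ oligonucleotides, one fluorescent and the other quencher-labelled. The replicative helicases were prepared as described earlier.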

Replicative DNA helicase = target: T1, Replicative DNA helicase (Bacillus anthracis, UniProt A0A6L8Q2B7); test: Inhibition of Bacillus anthracis Sterne 34F2 replicative DNA helicase-mediated ATP-dependent dissociation of Hel-5'FAM:Hel-3'BHQ by FRET assay; parameters: species or system Bacillus anthracis str. Sterne; how it was run: as §2
T1 sequence (A0A6L8Q2B7 whole entry): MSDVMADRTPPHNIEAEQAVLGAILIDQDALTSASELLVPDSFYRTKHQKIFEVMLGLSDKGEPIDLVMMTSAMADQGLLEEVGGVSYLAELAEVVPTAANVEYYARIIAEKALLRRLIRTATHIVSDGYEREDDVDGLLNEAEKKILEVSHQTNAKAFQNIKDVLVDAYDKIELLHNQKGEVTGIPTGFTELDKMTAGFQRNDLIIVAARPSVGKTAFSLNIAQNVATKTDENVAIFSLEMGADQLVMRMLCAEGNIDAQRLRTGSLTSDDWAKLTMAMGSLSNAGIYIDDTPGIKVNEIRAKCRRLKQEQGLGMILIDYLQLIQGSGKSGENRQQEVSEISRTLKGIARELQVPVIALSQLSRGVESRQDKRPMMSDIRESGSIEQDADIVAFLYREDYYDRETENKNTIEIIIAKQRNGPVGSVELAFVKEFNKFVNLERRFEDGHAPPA

Staphylococcus aureus [5] = test: Antibacterial activity against Staphylococcus aureus ATCC 25923 by broth microdilution method in presence of reserpine; format: functional

Row | SMILES | Selectivity Index [1] | CC50 (HeLa) [µM] | Selectivity Index [2] | MIC (Staphylococcus aureus [3]) [µM] | MIC (Bacillus anthracis) [µM] | IC50 [4] [µM] | IC50 (Replicative DNA helicase) [µM] | MIC (Staphylococcus aureus [5]) [µM]
1 | CNC(=O)CCc1c(C)c2ccc(OCc3ccc(-c4ccc(Cl)cc4)cc3)c(C)c2oc1=O | 0.91 | 90.7 | 0.91 | > 100 | > 100 | 38 | > 100 | –
2 | Cc1c(CCC(=O)O)c(=O)oc2c(C)c(OCc3ccccc3)ccc12 | – | – | – | – | – | 60 | 85 | –
3 | Cc1c(CCC(=O)O)c(=O)oc2cc(OCc3ccc(-c4ccccc4)cc3)ccc12 | 6.8 | 21.2 | 8.5 | 3.12 (≈ 1.3 µg/mL) | 2.5 (≈ 1.04 µg/mL) | 6 | 9.7 | –
4 | Cc1c(CCC(=O)O)c(=O)oc2c(C)c(OCc3ccncc3)ccc12 | – | – | – | – | – | > 100 | > 100 | –
5 | CC(=O)NCCNC(=O)CCc1c(C)c2ccc(OCc3ccc(-c4ccccc4)cc3)c(C)c2oc1=O | – | – | – | – | – | > 100 | > 100 | –
6 | Cc1c(CC(=O)O)c(=O)oc2c(C)c(OCc3ccc(-c4ccccc4)cc3)ccc12 | 14 | 115 | 46 | 8.2 (≈ 3.4 µg/mL) | 2.5 (≈ 1.04 µg/mL) | 8.6 | 9 | 12.5
7 | Cc1c(OCc2ccc(-c3ccccc3)cc2)ccc2cc(CCC(=O)O)c(=O)oc12 | 2.5 | > 100 | >40 | > 100 | – | 14 | 21 | > 100
8 | CCc1c(OCc2ccc(-c3ccccc3)cc2)ccc2c(C)c(CCCC(=O)O)c(=O)oc12 | 3.1 | 15.4 | 6.2 | > 100 | 2.5 (≈ 1.14 µg/mL) | 1.8 | 5 | > 100
9 | Cc1c(CCC(=O)NCCN(C)C)c(=O)oc2c(C)c(OCc3ccc(-c4ccccc4)cc3)ccc12 | 0.22 | 1.1 | 0.44 | 5 (≈ 2.49 µg/mL) | 2.5 (≈ 1.25 µg/mL) | 1.7 | 1.8 | –
10 | CCc1c(OCc2ccc(-c3ccccc3)cc2)ccc2c(C)c(CCC(=O)O)c(=O)oc12 | 8.4 | 42 | 34 | 5 (≈ 2.21 µg/mL) | 1.25 (≈ 0.553 µg/mL) | – | 2 | –
11 | Cc1c(CCC(=O)O)c(=O)oc2c(C)c(OCc3c4ccccc4cc4ccccc34)ccc12 | 0.4 | 8.3 | 3.3 | 20 (≈ 9.05 µg/mL) | 2.5 (≈ 1.13 µg/mL) | 8.3 | 7.2 | 50
12 | Cc1c(CCC(=O)O)c(=O)oc2cc(OCc3nccc4ccccc34)ccc12 | – | – | – | – | – | > 100 | > 100 | –
13 | Cc1c(CCC(=O)O)c(=O)oc2c(C)c(OCc3ccccc3-c3ccccc3)ccc12 | 0.4 | 4.4 | 1.8 | 10 (≈ 4.28 µg/mL) | 2.5 (≈ 1.07 µg/mL) | 9 | 10.2 | –
14 | Cc1c(CCC(=O)O)c(=O)oc2cc(OCc3ccc4ccc(Cl)cc4n3)ccc12 | – | – | – | – | – | 70 | > 100 | –
